SKKanGAS inh = SKKanGAS growth inhibition; AID 1662; inhibition, % at 7.5 µM; 1.3% of 300,000 active; S. pyogenes SKKanGAS, kanamycin growth, BacTiter-Glo, 6 h;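 active = mean replicate score, as percent of positive control median, at least 50; inconclusive = mean below 50 but one replicate at or above 50; inactive = mean and every replicate below 50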;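 also: strain carries kanamycin resistance gene driven by streptokinase promoter and grows in 40 µg/ml kanamycin; loss of luminescence reflects streptokinase promoter inhibition or plain growth inhibition; 0% = median of DMSO wells and 100% = positive control at its reference dose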
Beta cell apopt = blocks beta cell apoptosis | INS-1E cytokine-induced death, ATP luminescence, 48 h; percent of positive-control rescue, neutral wells zero | protection from apoptosis, % (concentration not given with the values) | 0.8% of 300,000 active;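 active = Every replicate reaches about 75%, or at least half do and their mean reaches it too, limit read from the data; inconclusive = At least half of replicates reach the limit but their mean does not; inactive = Under half of replicates reach the limit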;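 also: 0% = cytokine-treated negative control wells and 100% = positive control rescue; higher means more ATP so stronger rescue from cytokine killing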
CSC inhib = cancer stem cell inhibition. cancer stem cell-like cells viability, luminescence. AID 2717. inhibition, % at 7.5 µM. 1.1% of 300,000 active; in the data active = inhibition above about 75%; inconclusive = no clear call, values can overlap the other calls; tested in HMLE shEcad cells
T cruzi inh = T. cruzi replication inhibition. T. cruzi beta-gal in NIH3T3, luminescence, 90 h. inhibition, % (concentration not given with the values). 1.4% of 300,000 active. AID 1885;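 active = mean inhibition across valid replicates above about 55%, limit read from the data; inconclusive = mean below that limit but half or more replicates reach it; inactive = mean below it, under half of replicates reach it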;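 also: signal also drops with host cell toxicity which is not excluded here; 0% = plate median of DMSO wells and 100% = zero luminescence signal; higher percent means less beta-gal luminescence so fewer parasites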
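System: Mouse NIH/3T3 fibroblasts infected with β-gal-expressing T. cruzi Tulahuen C4 | Quantity: NIH/3T3 cells, 5,000 per well | Reagent: 5000 reporter trypomastigotes per well | Dosing: Compound pinned at 50 nL/well, DMSO | Schedule: 3 h host attachment, then at least 90 h co-culture | Detection: GalScreen luminescence, 60 min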
Mdm2 MdmX PPI = inhibitors of human Mdm2/MdmX interaction; O15151+Q00987; SaOS-2 split-luciferase Mdm2/MdmX complementation, luminescence; inhibition, % at 8 µM; 3% of 330,000 active; AID 485346;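 active = inhibition of at least 50% at 8 µM in the primary screen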
Target sequence (O15151 whole entry, looked up): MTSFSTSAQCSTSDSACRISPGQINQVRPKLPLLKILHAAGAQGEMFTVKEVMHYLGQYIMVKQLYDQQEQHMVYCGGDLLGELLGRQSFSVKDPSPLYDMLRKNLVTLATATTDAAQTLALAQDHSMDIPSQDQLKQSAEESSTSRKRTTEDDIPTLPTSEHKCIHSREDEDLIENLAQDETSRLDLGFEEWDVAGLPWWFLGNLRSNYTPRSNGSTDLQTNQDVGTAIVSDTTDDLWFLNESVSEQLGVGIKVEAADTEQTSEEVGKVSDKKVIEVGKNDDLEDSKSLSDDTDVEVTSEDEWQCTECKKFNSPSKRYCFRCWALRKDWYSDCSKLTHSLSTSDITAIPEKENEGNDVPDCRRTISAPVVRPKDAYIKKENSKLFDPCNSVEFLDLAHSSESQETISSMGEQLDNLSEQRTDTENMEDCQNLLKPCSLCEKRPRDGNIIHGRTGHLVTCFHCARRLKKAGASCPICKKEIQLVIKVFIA
Target sequence (Q00987 whole entry, looked up): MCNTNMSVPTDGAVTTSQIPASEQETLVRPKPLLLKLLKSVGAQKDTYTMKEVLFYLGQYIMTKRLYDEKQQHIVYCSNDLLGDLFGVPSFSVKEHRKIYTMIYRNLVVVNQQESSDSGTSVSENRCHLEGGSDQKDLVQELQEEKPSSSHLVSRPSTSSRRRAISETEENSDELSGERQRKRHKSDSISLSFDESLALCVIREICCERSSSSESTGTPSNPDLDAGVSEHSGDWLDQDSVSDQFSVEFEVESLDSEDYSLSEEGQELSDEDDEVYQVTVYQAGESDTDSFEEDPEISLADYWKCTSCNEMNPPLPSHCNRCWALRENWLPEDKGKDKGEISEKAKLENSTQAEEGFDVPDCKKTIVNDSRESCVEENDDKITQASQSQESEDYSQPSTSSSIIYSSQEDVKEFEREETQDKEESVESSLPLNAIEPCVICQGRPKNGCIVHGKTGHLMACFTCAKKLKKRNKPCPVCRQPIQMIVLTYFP
Calb FLC = affects C. albicans growth with fluconazole; C. albicans CaCi-2 (fluconazole-resistant clinical isolate) + fluconazole, Alamar Blue growth, 48 h; growth inhibition, % (no concentration beside the values); 0.57% of 300,000 active;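 active = growth inhibition above about 58% in most replicates, limit read from the data, passing the limit was not always enough; inconclusive = exactly half the replicates above a set limit; inactive = most replicates below a set limit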;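 also: all wells also contain fluconazole at 8 µg/ml as a sub-toxic cotreatment; 0% = median of DMSO wells and 100% = median of geldanamycin control wells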
Mdm2-MdmX conf = human Mdm2/MdmX binding inhibition, confirmed; shares compounds with Mdm2 MdmX PPI; luminescent assay; inhibition, % at 8 µM; 55% of 10,000 active; AID 489028; in the data active = inhibition above about 40%
FLuc counter = inhibits full-length luciferase, flagging false Mdm2/MdmX hits; shares compounds with Mdm2 MdmX PPI; SaOS-2 full-length luciferase counterscreen, luminescence; inhibition, % at 8 µM; 77% of 6,200 active; AID 504607;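 active = mean inhibition at 8 µM reaching about 37%, which flags the compound as non-specific, limit read from the data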;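 also: p53-null SaOS-2 cells with luciferase driven by a doxycycline-inducible promoter; compound on cells about two nights before reading with doxycycline added after day one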
* marks the source's active call; other numbers are inactive results; ? = inconclusive; . = no result given; + = active, no number. Most compounds without a hit are left out; they make up all but 5.7% or so of the library.

SMILES	SKKanGAS inh	Beta cell apopt	CSC inhib	T cruzi inh	Mdm2 MdmX PPI	Calb FLC	Mdm2-MdmX conf	FLuc counter
COc1ccc(N2C(=O)CC(c3cc(OC)c(OC)c(OC)c3)CC2=O)cc1	-1	-1	3	-13	12	-1	.	.
Cc1ccccc1-c1nc(C(=O)NCC2CCCO2)cc2c1[nH]c1ccccc12 (stereo not given)	22	35	-12	43	57*	-1	28	.
CS(=O)(=O)N(CC(=O)Nc1ccc(CC#N)cc1)c1ccc(C23CC4CC(CC(C4)C2)C3)cc1	25	88*	38	70*	64*	11	-5	.
Fc1ccc(Nc2nc(-c3ccncc3)cs2)cc1	-7	-8	7	47	-29	-9	.	.
Cc1ccc(Cl)c2sc(NC(=O)C3=COCCO3)nc12	2	.	25	9	14	3	.	.
COc1ccc(OCCC(=O)Nc2nccs2)cc1	4	.	1	-2	14	-5	.	.
COc1ccc(C(C)(C)C)cc1NC(=O)CN1C(=O)C(=O)N(Cc2ccco2)C1=O	.	-1	-1	.	-8	.	.	.
CCOC(=O)CSc1nc2cc(C(=O)NCc3ccco3)ccc2c(=O)n1-c1ccc(F)cc1	1	.	0	-6	71*	5	13	83*
O=C(O)c1cccc(-n2sc3ccccc3c2=O)c1	.	-16	19	.	-15	.	.	.
COc1ccc(NC(=O)c2oc3ccccc3c2NC(=O)COc2ccccc2OC)c(OC)c1	-9	9	7	-1	70*	30	-5	.
c1ccc2c(-c3nnc4n3CCCCC4)cc(-c3ccncc3)nc2c1	6	.	-5	11	11	-10	.	.
COc1ccc(/C=N/Nc2cc(C)nc3ccccc23)cc1	2	50	32	64*	98*	-12	57*	46*
NC(=O)c1ccsc1NC(=O)c1ccc(S(=O)(=O)N2CCCc3ccccc32)cc1	28	.	48	29	59*	1	1	.
O=C(CSc1nc(-c2ccccc2)cs1)Nc1nccs1	-5	-3	8	-9	59*	112*	-7	.
CCOc1cc(/C=C\[N+](=O)[O-])ccc1OCC(=O)Nc1ccccc1C	58*	80*	76*	37	96*	-10	100*	51*
CCSC(=S)Nc1c(C)n(C)n(-c2ccccc2)c1=O	7	-9	-5	-18	20	-2	.	.
CC(C)CC(c1nnnn1CC1CCCO1)N1CCN(c2cccc(Cl)c2)CC1 (stereo not given)	-1	-5	65	-1	2	7	.	.
Cc1ccc(S(=O)(=O)Nc2cccc3cccnc23)cc1	?	35	78*	49	99*	7	99*	52*
COc1ccc(-c2cc(=O)oc3cc(OC(=O)C4CCCCC4)c(Cl)cc23)cc1	20	-10	0	21	75*	62	84*	52*
COc1ccc(N2CCN(C(=O)COC(=O)c3oc4ccc(OC)cc4c3C)CC2)cc1	18	8	.	-3	19	-2	.	.
CCOC(=O)c1ccc(NC(=O)c2nc[nH]c2C(=O)N[C@@H](CC(C)C)C(=O)OC(C)(C)C)cc1	21	6	42	8	42	3	.	.
CC1CCCN(c2ccc([N+](=O)[O-])cc2C(=O)c2ccccc2)C1 (stereo not given)	-8	45	57	5	65*	13	55*	99*
CC(OC(=O)c1ccc(S(=O)(=O)N2CCCCC2)cc1)C(=O)Nc1ccc(C(N)=O)cc1 (stereo not given)	.	.	.	.	54*	.	-16	.
COC(=O)c1cn[nH]c1NC(=S)Nc1ccccc1C	1	.	.	-11	-8	7	.	.
COC(=O)c1ccc(-n2c(C)cc(C(=O)CSc3cccc[n+]3[O-])c2C)cc1	12	-1	8	5	35	-6	.	.
SMILES	SKKanGAS inh	Beta cell apopt	CSC inhib	T cruzi inh	Mdm2 MdmX PPI	Calb FLC	Mdm2-MdmX conf	FLuc counter
COc1cccc(CNC(=O)c2ccccc2SCC(=O)N2CCCC2)c1	9	-1	5	1	-2	0	.	.
CCN1CCCc2cc(CN(CCN3CCOCC3)C(=S)Nc3ccc(OC)c(OC)c3)ccc21	-2	2	2	45	10	-4	.	.
Cc1ccc(CS(=O)(=O)c2ncc(Cl)c(C(=O)Nc3ccc(OC(F)F)cc3)n2)cc1	54*	41	105*	-22	91*	-2	86*	54*
O=C(Nc1ccc(Cl)c([N+](=O)[O-])c1)c1ccc(NCCCN2CCOCC2)c([N+](=O)[O-])c1	11	12	.	55*	97*	27	24	.
COc1ccccc1C1C(C#N)=C(N)N(N(C)C)C2=C1C(=O)CC(C)(C)C2 (stereo not given)	-2	2	-7	16	-3	5	.	.
Cn1cc(SCC(=O)Nc2nc3ccccc3s2)c2ccccc21	7	-26	-6	-1	78*	-7	67*	62*
O=C(NCCCN1CCCC1)c1ccc2c(c1)N(Cc1cccc(Cl)c1)C(=O)c1ccccc1S2=O (stereo not given)	0	-4	-7	12	53*	-6	14	.
NS(=O)(=O)c1ccc(CCNc2nc3c(-c4cccc(F)c4)nnn3c3ccccc23)cc1	13	19	5	14	67*	7	31	.
COc1cc(C(=O)Nc2nnc(C3=COCCO3)o2)cc(OC)c1OC	-3	0	-2	-6	30	.	.	.
COc1cc2c(cc1OC)-c1cc(Nc3ccc4c(c3)OCCO4)nc(=O)n1CC2	10	21	18	14	68*	-3	45*	52*
CC1CCCCC1NC(=O)CCS(=O)(=O)c1cc2c(cc1Cl)NC(=O)CO2 (stereo not given)	2	0	-6	2	3	0	.	.
CCOc1cc(CNCCO)cc(Br)c1OCc1ccc(Cl)cc1Cl	14	31	148*	36	100*	-3	50*	26
CCN(CC)CCNC(=O)c1[nH]c2ccc(OCc3ccccc3)cc2c1C	11	24	83*	26	61*	-2	39	69*
CC(=O)c1cccc(NS(=O)(=O)c2cc(-c3cnc(C4CC4)o3)ccc2C)c1	8	7	?	-3	57*	.	60*	61*
O=c1oc2ccccc2c(Nc2ccc(F)cc2)c1[N+](=O)[O-]	-2	12	6	1	32	20	.	.
Cc1cccc(C)c1NC(=O)CSc1nc(C)c(CC(=O)c2ccc(Br)cc2)c(C)c1C#N	0	37	8	2	85*	-5	63*	96*
Cc1ccc(-c2nn3c(C)nnc3s2)cc1NC(=O)c1ccc(-c2ccc(Cl)cc2Cl)o1	.	.	7	.	80*	.	25	.
